Results as given in ChEMBL document CHEMBL1143739, “SAR study of bicyclo[4.1.0]heptanes as melanin-concentrating hormone receptor R1 antagonists: taming hERG” (Bioorg Med Chem, 2007).
The source made the active and inactive calls. The calls are words filed in the database; no cut-off is given here.

Key:
[1] = target: Melanin-concentrating hormone receptor 1 (Homo sapiens, UniProt Q99705); test: Displacement of [125I]MCH from MCHR1 expressed in CHO cells; assay type: cell-based
In short: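 Human MCH R1, CHO cell membranes (0.1 mg/mL) on SPA beads (1 mg/mL). Buffer: 25 mM HEPES, 10 mM MgCl2, 5 mM MnCl2, 0.1% BSA, pH 7.4. Incubation 2–4 h at room temperature, scintillation count. Ki by non-linear regression; mean ± range of two determinations, each in quadruplicate.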

[2] = target: Melanin-concentrating hormone receptor 1 (Mus musculus) (UniProt Q8JZL2); test: Ex vivo displacement of [125I]S36057 binding from mouse brain MCHR1 at 30 mg/kg, po after 6 hrs; assay type: functional, organism-based; set-up: dose 30 mg/kg
Chain of Melanin-concentrating hormone receptor 1 (Mus musculus) (Q8JZL2 whole entry): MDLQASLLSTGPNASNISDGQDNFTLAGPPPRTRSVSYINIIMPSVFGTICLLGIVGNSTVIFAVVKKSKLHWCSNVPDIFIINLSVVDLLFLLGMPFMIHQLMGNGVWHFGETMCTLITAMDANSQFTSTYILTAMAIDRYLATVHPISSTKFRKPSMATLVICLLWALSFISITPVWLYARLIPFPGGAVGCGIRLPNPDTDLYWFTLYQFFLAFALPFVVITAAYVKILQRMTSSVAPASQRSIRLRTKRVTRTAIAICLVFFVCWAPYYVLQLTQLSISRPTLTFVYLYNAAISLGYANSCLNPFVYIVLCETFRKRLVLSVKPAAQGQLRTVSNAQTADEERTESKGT

[3] = target: Melanin-concentrating hormone receptor 1 (Mus musculus) (UniProt Q8JZL2); test: Ex vivo displacement of [125I]S36057 binding from mouse brain MCHR1 at 30 mg/kg, po after 24 hrs; assay type: functional, organism-based; set-up: dose 30 mg/kg
[4] = target: Voltage-gated inwardly rectifying potassium channel KCNH2 (Homo sapiens, UniProt Q12809); test: (§1) Inhibition of hERG expressed in CHO cells at 5 ug/mL by rubidium efflux assay; assay type: toxicity, cell-based; settings: cho
Chain of Voltage-gated inwardly rectifying potassium channel KCNH2 (Q12809 whole entry): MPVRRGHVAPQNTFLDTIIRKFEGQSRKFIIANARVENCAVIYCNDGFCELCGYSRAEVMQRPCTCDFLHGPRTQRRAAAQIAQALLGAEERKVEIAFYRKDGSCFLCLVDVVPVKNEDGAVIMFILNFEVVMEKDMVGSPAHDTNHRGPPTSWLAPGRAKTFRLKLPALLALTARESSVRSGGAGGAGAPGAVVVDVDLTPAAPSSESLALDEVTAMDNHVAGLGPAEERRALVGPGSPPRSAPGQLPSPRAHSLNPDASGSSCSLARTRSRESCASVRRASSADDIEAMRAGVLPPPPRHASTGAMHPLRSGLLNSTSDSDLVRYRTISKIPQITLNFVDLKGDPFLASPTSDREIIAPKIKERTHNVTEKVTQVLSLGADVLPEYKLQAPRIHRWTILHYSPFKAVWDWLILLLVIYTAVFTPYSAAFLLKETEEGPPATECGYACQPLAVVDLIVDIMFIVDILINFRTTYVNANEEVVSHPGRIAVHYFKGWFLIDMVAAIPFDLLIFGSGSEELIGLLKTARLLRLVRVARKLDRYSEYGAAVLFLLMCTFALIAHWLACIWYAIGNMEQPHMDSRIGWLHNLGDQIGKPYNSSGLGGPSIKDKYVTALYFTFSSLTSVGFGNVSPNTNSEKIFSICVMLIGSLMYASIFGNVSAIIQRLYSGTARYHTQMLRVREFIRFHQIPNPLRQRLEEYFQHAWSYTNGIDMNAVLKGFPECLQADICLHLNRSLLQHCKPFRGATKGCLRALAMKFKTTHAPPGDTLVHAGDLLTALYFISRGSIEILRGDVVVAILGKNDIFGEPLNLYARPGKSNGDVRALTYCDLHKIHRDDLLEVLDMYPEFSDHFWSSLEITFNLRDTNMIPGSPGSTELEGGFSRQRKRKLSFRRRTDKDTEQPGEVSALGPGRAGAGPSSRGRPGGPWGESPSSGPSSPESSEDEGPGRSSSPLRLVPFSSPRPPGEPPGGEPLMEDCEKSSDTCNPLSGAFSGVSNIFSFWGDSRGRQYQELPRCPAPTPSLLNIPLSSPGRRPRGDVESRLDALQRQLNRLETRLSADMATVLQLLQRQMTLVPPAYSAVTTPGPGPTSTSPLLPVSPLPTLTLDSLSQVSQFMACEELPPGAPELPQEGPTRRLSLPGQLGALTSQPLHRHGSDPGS
In short: (§2)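 hERG-CHO cells plated 24 h, then loaded 3 h in HEPES-buffered saline with 5.4 mM RbCl. Compound added and equilibrated 30 min at 37 °C. Cells washed three times in Rb-free saline (5.4 mM KCl), then depolarized 5 min with 45.4 mM KCl.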

hERG (KCNH2) [5] = target: T1, hERG (KCNH2) (Homo sapiens, UniProt Q12809); test: as §1; assay type: toxicity, cell-based; settings: CHO cells that express hERG; in short: as §2
T1 sequence (Q12809 whole entry): as above

hERG (KCNH2) [6] = target: T1, hERG (KCNH2); test: Inhibition of hERG expressed in CHO cells at […] by rubidium efflux assay; assay type: toxicity, cell-based; settings: CHO cells that express hERG

Chain of Melanin-concentrating hormone receptor 1 (Q99705 whole entry): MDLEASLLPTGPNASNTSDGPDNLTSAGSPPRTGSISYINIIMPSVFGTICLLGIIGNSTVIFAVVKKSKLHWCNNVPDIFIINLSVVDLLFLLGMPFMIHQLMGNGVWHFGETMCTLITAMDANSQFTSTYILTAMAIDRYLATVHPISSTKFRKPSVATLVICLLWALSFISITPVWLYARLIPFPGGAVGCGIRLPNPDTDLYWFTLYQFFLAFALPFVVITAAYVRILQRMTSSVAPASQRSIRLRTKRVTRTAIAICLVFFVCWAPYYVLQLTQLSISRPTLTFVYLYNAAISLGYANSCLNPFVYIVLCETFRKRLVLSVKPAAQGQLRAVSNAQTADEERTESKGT

Ki [1] [nM] | Activity [2] [%] | Activity [3] | Compound | Activity [4] | inhibition at 5 ug/mL (hERG (KCNH2) [5]) [%] | inhibition at […] (hERG (KCNH2) [6]) [%]
9.4 | 73 | 25% | CC(C)N(CCN(C(=O)Nc1ccc(F)c(Cl)c1)[C@@H]1CC[C@]2(c3cccc(C#N)c3)CC2C1)[C@H](C)CO (some centres undefined) | Not Active | – | –
13 | 88 | 75% | NCc1ncc(C2=CCC(N(CCN3CCCC3)C(=O)Nc3ccc(F)c(Cl)c3)CC2)s1 (centres undefined) | – | 10 | –
5.2 | 75 | 35% | CC(C)N(CCN(C(=O)Nc1ccc(F)c(Cl)c1)[C@@H]1CC[C@]2(c3cccc(C#N)c3)CC2C1)[C@@H](C)CO (some centres undefined) | – | 82 | –
4.1 | 62 | inactive | CO/N=C/c1cccc([C@]23CC[C@@H](N(CCN(C(C)C)C(C)C)C(=O)Nc4ccc(F)c(Cl)c4)CC2C3)c1 (some centres undefined) | – | 76 | –
1.2 | 82 | 41% | CC1CC[C@@H](CO)N1CCN(C(=O)Nc1cc(Cl)nc(Cl)c1)[C@@H]1CC[C@]2(c3cccc(C#N)c3)CC2C1 (some centres undefined) | – | 60 | –
5 | 83 | inactive | CC(C)N(CCN(C(=O)Nc1ccc(F)c(Cl)c1)[C@@H]1CC[C@]2(c3cccc(C#N)c3)CC2C1)C(C)C (some centres undefined) | – | 78 | 44
1.6 | 99 | 81% | CC(C)N(CCN(C(=O)Nc1cc(Cl)nc(Cl)c1)[C@@H]1CC[C@]2(c3cccc(C#N)c3)CC2C1)[C@@H](C)CO (some centres undefined) | – | 60 | –
1.6 | 99 | inactive | CC(C)N(CCO)CCN(C(=O)Nc1cc(Cl)nc(Cl)c1)[C@@H]1CC[C@]2(c3cccc(C#N)c3)CC2C1 (some centres undefined) | Not Active | – | –
11 | 31 | 2% | CC1CC[C@@H](CO)N1CCN(C(=O)Nc1ccc(F)c(Cl)c1)[C@@H]1CC[C@]2(c3cccc(C#N)c3)CC2C1 (some centres undefined) | – | 78 | –
31 | 59 | 3% | CC(=O)c1ccc(C2=CCC(N(CCN3CCCC3)C(=O)Nc3ccc(F)c(Cl)c3)CC2)s1 (centres undefined) | – | 43 | –
1.9 | 93 | 70% | CC(C)NCCN(C(=O)Nc1cc(Cl)nc(Cl)c1)[C@@H]1CC[C@]2(c3cccc(C#N)c3)CC2C1 (some centres undefined) | Not Active | – | –
4.4 | 89 | 32% | N#Cc1cccc([C@]23CC[C@@H](N(CCNCCF)C(=O)Nc4cc(Cl)nc(Cl)c4)CC2C3)c1 (some centres undefined) | – | 84 | –
